Data set [1] addresses T1, Lipopolysaccharide heptosyltransferase 1 (Escherichia coli (strain K12)) (UniProt P24173).
T1 sequence (whole entry): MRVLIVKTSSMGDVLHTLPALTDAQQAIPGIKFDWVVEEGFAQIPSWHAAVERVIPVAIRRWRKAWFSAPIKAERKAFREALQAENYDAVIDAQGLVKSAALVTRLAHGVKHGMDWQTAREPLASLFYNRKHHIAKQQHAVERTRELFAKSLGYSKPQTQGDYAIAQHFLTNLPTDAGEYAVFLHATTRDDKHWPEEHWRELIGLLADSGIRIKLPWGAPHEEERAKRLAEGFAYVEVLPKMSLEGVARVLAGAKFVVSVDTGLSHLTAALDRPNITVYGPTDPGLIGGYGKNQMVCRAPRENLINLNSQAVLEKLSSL
The data set can be described thus: Inhibition of Escherichia coli Heptosyltransferase I assessed as reduction in ADP release at 1 mM using ODLA and ADP-heptose substrates in presence of phospho(enol)pyruvate and NADH by pyruvate kinase and LDH based ADP/NADH coupling assay.

Data set [2] concerns the target T1, Lipopolysaccharide heptosyltransferase 1 (Escherichia coli (strain K12)). Briefly: Substrate activity at Escherichia coli Heptosyltransferase I assessed as ADP release at 100 uM using phospho(enol)pyruvate and NADH by pyruvate kinase and LDH based ADP/NADH coupling assay. A digest of the protocol: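 Screening for acceptor-substrate (nucleophile) use by HepI. Each compound replaces the normal Kdo2-Lipid A-type acceptor. ADP-heptose is the heptose donor. Free glucose and galactose and their α- and β-methyl glycosides were screened the same way before the synthesized compounds.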

The target of data set [3] is T2, Lipopolysaccharide heptosyltransferase 1 (Escherichia coli (strain K12), UniProt P24173).
T2 sequence (P24173 whole entry): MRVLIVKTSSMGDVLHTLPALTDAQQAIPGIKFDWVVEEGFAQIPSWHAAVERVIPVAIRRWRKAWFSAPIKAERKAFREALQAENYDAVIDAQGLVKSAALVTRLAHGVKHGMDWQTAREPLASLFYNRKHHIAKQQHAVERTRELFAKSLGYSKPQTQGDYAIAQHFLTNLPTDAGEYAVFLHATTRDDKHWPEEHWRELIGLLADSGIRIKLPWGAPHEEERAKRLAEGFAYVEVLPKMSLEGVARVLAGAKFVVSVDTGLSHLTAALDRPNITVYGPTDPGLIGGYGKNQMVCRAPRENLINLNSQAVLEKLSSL
Briefly: Inhibition of Escherichia coli Heptosyltransferase I assessed as reduction in ADP release using ODLA and ADP-heptose substrates in presence of phospho(enol)pyruvate and NADH by pyruvate kinase and LDH based ADP/NADH coupling assay.

Compound in data set [4]: CCCC/C=C/CO[C@@H]1O[C@H](CO)[C@@H](O)[C@H](O)[C@H]1O
Briefly: Noncompetitive inhibition of Escherichia coli Heptosyltransferase I assessed as reduction in ADP release by measuring ODLA Kcat at 10 uM using ODLA and ADP-heptose substrates in presence of phospho(enol)pyruvate and NADH by pyruvate kinase and LDH dependent ADP/NADH coupling assay based Lineweaver-Burk plot.

Compound in data set [5]: CCCC/C=C/CO[C@@H]1O[C@H](CO)[C@@H](O)[C@H](O)[C@H]1O
The data set can be described thus: Noncompetitive mixed type inhibition of Escherichia coli Heptosyltransferase I assessed as reduction in ADP release by measuring ADP-heptose Km at 1000 uM using ODLA and ADP-heptose substrates in presence of phospho(enol)pyruvate and NADH by pyruvate kinase and LDH dependent ADP/NADH coupling assay based Lineweaver-Burk plot.

Compound in data set [6]: CCCC/C=C/CO[C@@H]1O[C@H](CO)[C@@H](O)[C@H](O)[C@H]1O
The data set can be described thus: Noncompetitive inhibition of Escherichia coli Heptosyltransferase I assessed as reduction in ADP release by measuring ODLA Kcat at 1000 uM using ODLA and ADP-heptose substrates in presence of phospho(enol)pyruvate and NADH by pyruvate kinase and LDH dependent ADP/NADH coupling assay based Lineweaver-Burk plot.

Compound in data set [7]: CCCC/C=C/CO[C@@H]1O[C@H](CO)[C@@H](O)[C@H](O)[C@H]1O
Briefly: Noncompetitive mixed type inhibition of Escherichia coli Heptosyltransferase I assessed as reduction in ADP release by measuring ADP-heptose Kcat at 100 uM using ODLA and ADP-heptose substrates in presence of phospho(enol)pyruvate and NADH by pyruvate kinase and LDH dependent ADP/NADH coupling assay based Lineweaver-Burk plot.

Compound in data set [8]: CCCC/C=C/CO[C@@H]1O[C@H](CO)[C@@H](O)[C@H](O)[C@H]1O
The data set can be described thus: Noncompetitive mixed type inhibition of Escherichia coli Heptosyltransferase I assessed as reduction in ADP release by measuring ADP-heptose Km at 10 uM using ODLA and ADP-heptose substrates in presence of phospho(enol)pyruvate and NADH by pyruvate kinase and LDH dependent ADP/NADH coupling assay based Lineweaver-Burk plot.

Compound in data set [9]: CCCC/C=C/CO[C@@H]1O[C@H](CO)[C@@H](O)[C@H](O)[C@H]1O
Briefly: Noncompetitive inhibition of Escherichia coli Heptosyltransferase I assessed as reduction in ADP release by measuring ODLA Kcat at 100 uM using ODLA and ADP-heptose substrates in presence of phospho(enol)pyruvate and NADH by pyruvate kinase and LDH dependent ADP/NADH coupling assay based Lineweaver-Burk plot.

Compound in data set [10]: CCCC/C=C/CO[C@@H]1O[C@H](CO)[C@@H](O)[C@H](O)[C@H]1O
Briefly: Noncompetitive inhibition of Escherichia coli Heptosyltransferase I assessed as reduction in ADP release by measuring ODLA Km at 100 uM using ODLA and ADP-heptose substrates in presence of phospho(enol)pyruvate and NADH by pyruvate kinase and LDH dependent ADP/NADH coupling assay based Lineweaver-Burk plot.

Compound in data set [11]: CCCC/C=C/CO[C@@H]1O[C@H](CO)[C@@H](O)[C@H](O)[C@H]1O
Briefly: Noncompetitive inhibition of Escherichia coli Heptosyltransferase I assessed as reduction in ADP release by measuring ODLA Km at 10 uM using ODLA and ADP-heptose substrates in presence of phospho(enol)pyruvate and NADH by pyruvate kinase and LDH dependent ADP/NADH coupling assay based Lineweaver-Burk plot.

Compound in data set [12]: CCCC/C=C/CO[C@@H]1O[C@H](CO)[C@@H](O)[C@H](O)[C@H]1O
The data set can be described thus: Noncompetitive mixed type inhibition of Escherichia coli Heptosyltransferase I assessed as reduction in ADP release by measuring ADP-heptose Kcat at 1000 uM using ODLA and ADP-heptose substrates in presence of phospho(enol)pyruvate and NADH by pyruvate kinase and LDH dependent ADP/NADH coupling assay based Lineweaver-Burk plot.

Compound in data set [13]: CCCC/C=C/CO[C@@H]1O[C@H](CO)[C@@H](O)[C@H](O)[C@H]1O
The data set can be described thus: Noncompetitive mixed type inhibition of Escherichia coli Heptosyltransferase I assessed as reduction in ADP release by measuring ADP-heptose Km at 100 uM using ODLA and ADP-heptose substrates in presence of phospho(enol)pyruvate and NADH by pyruvate kinase and LDH dependent ADP/NADH coupling assay based Lineweaver-Burk plot.

Compound in data set [14]: CCCC/C=C/CO[C@@H]1O[C@H](CO)[C@@H](O)[C@H](O)[C@H]1O
Briefly: Noncompetitive inhibition of Escherichia coli Heptosyltransferase I assessed as reduction in ADP release by measuring ODLA Km at 1000 uM using ODLA and ADP-heptose substrates in presence of phospho(enol)pyruvate and NADH by pyruvate kinase and LDH dependent ADP/NADH coupling assay based Lineweaver-Burk plot.

Compound in data set [15]: CCCC/C=C/CO[C@@H]1O[C@H](CO)[C@@H](O)[C@H](O)[C@H]1O
The data set can be described thus: Noncompetitive mixed type inhibition of Escherichia coli Heptosyltransferase I assessed as reduction in ADP release by measuring ADP-heptose Kcat at 10 uM using ODLA and ADP-heptose substrates in presence of phospho(enol)pyruvate and NADH by pyruvate kinase and LDH dependent ADP/NADH coupling assay based Lineweaver-Burk plot.

Activity calls are given as the source filed them. The rule behind the calls is not given here.

Usually inhibition stands for the drop in the measured response relative to a control, in per cent. As a reminder, the Ki is a measure of affinity in units of concentration, obtained from inhibition or displacement. Take `O=C[C@H](O)[C@@H](O)[C@@H](O)[C@H](O)CO` [GALACTOSE]: the inhibition in data set [1] was found to be 28.5%. Also, the outcome in [2] was inactive. For the same molecule, in data set [3], the Ki stood at 500 µM.
For `CCCCC/C=C/CO[C@@H]1O[C@H](CO)[C@@H](O)[C@H](O)[C@H]1O`, the inhibition in data set [1] was found to be 11.9%. Also, the result in data set [2] was inactive.
On to `OC[C@H]1OC(O)[C@H](O)[C@@H](O)[C@@H]1O` (stereo partly specified) [DEXTROSE], for which the outcome in data set [2] was inactive. The Ki in data set [3] amounted to 280 µM.
`CCCCCC/C=C/CO[C@H]1O[C@H](CO)[C@H](O)[C@H](O)[C@H]1O`: in data set [1], the inhibition worked out at 8.8%. For the same molecule, the result in [2] was inactive.
With `CCCCCCCC/C=C/CO[C@@H]1O[C@H](CO)[C@@H](O)[C@H](O)[C@H]1O`, the inhibition in data set [1] was found to be 23.4%. Further, the result in [2] was inactive. Further, the Ki in data set [3] came to 520 µM.
The like results for `CCCC/C=C/CO[C@@H]1O[C@H](CO)[C@H](O)[C@H](O)[C@H]1O` were, in that order, 22.6%, “inactive” and 570 µM.
Consider `CCCCCC/C=C/CO[C@H]1O[C@H](CO)[C@@H](O)[C@H](O)[C@H]1O`, for which the inhibition in data set [1] turned out to be 16.7%. Moreover, the outcome in data set [2] was inactive.
The like results for `CCCCCC/C=C/CO[C@@H]1O[C@H](CO)[C@@H](O)[C@H](O)[C@H]1O` were, in that order, 4.2% and “inactive”.
The like results for `CCCCCCCC/C=C/CO[C@H]1O[C@H](CO)[C@@H](O)[C@H](O)[C@H]1O` were, in that order, “inactive” and “inactive”.
As for `CCCCC/C=C/CO[C@@H]1O[C@H](CO)[C@H](O)[C@H](O)[C@H]1O`, the inhibition in [1] was found to be 7.8%. Also, the result in data set [2] was inactive.
The like results for `CCCCCCCC/C=C/CO[C@H]1O[C@H](CO)[C@H](O)[C@H](O)[C@H]1O` were, in that order, “inactive” and “inactive”.
In the case of `CO[C@@H]1O[C@H](CO)[C@@H](O)[C@H](O)[C@H]1O`, in data set [1], the inhibition was 19.5%. For the same molecule, the outcome in data set [2] was inactive. Further, the Ki in data set [3] stood at 680 µM.
As for `CO[C@H]1O[C@H](CO)[C@H](O)[C@H](O)[C@H]1O`, in [1], the inhibition was 8.8%. Besides, the result in [2] was inactive.
The like results for `CCCCCCCCO[C@@H]1O[C@H](CO)[C@@H](O)[C@H](O)[C@H]1O` were, in that order, 8.3% and “inactive”.
On to `CCCCCC/C=C/CO[C@@H]1O[C@H](CO)[C@H](O)[C@H](O)[C@H]1O`, for which the inhibition in data set [1] turned out to be 6.3%. For the same molecule, in data set [2], the outcome was inactive.
Regarding `C=CCO[C@@H]1O[C@H](CO)[C@@H](O)[C@H](O)[C@H]1O`, in data set [1], the inhibition is 19.6%. In addition, in data set [2], the result was inactive. In [3], the Ki was determined as 650 µM.
Regarding `CO[C@H]1O[C@H](CO)[C@@H](O)[C@H](O)[C@H]1O`, the inhibition in data set [1] is 27.8%. The outcome in [2] was inactive. Also, in [3], the inhibition constant Ki came out at 370 µM.
On to `CCCCCCCC/C=C/CO[C@@H]1O[C@H](CO)[C@H](O)[C@H](O)[C@H]1O`, for which the inhibition in data set [1] was found to be 5%. Further, the outcome in data set [2] was inactive.
The like results for `C=CCO[C@@H]1O[C@H](CO)[C@H](O)[C@H](O)[C@H]1O` were, in that order, 10% and “inactive”.
Consider `CCCC/C=C/CO[C@@H]1O[C@H](CO)[C@@H](O)[C@H](O)[C@H]1O`, for which, in data set [1], the inhibition came out at 29.7%. Moreover, in data set [2], the result was inactive. For the same molecule, the Ki in data set [3] is 340 µM.
With `CO[C@@H]1O[C@H](CO)[C@H](O)[C@H](O)[C@H]1O`, the inhibition in data set [1] stood at 7%. Moreover, in data set [2], the outcome was inactive.

B1: Lipopolysaccharide heptosyltransferase 1 (Escherichia coli (strain K12)), P24173 (protein)
chain: MRVLIVKTSSMGDVLHTLPALTDAQQAIPGIKFDWVVEEGFAQIPSWHAAVERVIPVAIRRWRKAWFSAPIKAERKAFREALQAENYDAVIDAQGLVKSAALVTRLAHGVKHGMDWQTAREPLASLFYNRKHHIAKQQHAVERTRELFAKSLGYSKPQTQGDYAIAQHFLTNLPTDAGEYAVFLHATTRDDKHWPEEHWRELIGLLADSGIRIKLPWGAPHEEERAKRLAEGFAYVEVLPKMSLEGVARVLAGAKFVVSVDTGLSHLTAALDRPNITVYGPTDPGLIGGYGKNQMVCRAPRENLINLNSQAVLEKLSSL
What is called kcat is the number of substrate molecules converted per active site and unit of time at saturation. One may read the Km as the concentration of substrate that gives half-maximal velocity. On to B1, for which the kcat was determined as 1.4 s⁻¹ in [4]; 0.9 s⁻¹ in [6]; 1.6 s⁻¹ in [7]; 1.3 s⁻¹ in [9]; 0.76 s⁻¹ in data set [12]; 2.8 s⁻¹ in data set [15]. Also, the Michaelis-Menten constant (Km) in data set [5] is 38 µM; in [8] it was 277 µM; in [10] it was 108 µM; in data set [11] it was 114 µM; in [13], 135 µM; in [14] it was 65 µM.
